Screening results deposited in PubChem by Johns Hopkins Ion Channel Center.
Rows were chosen to be rich in hits. Some 2.9% of all compounds tested hit in one or more screens of this group.
TRPC4 block – inhibitors of mouse TRPC4 channel, primary screen, Fluo4 calcium, HEK293 TRPC4beta/mu-opioid cells | Short transient receptor potential channel 4 (Mus musculus), Q9QUQ5 | DAMGO-evoked Fluo4 calcium flux; active compounds read low | B-score at 10 µM | hit rate 0.39% among 300,000;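 active = B-score over 3 SD under the library average, no early fluorescence shift, positive overall ratio signal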
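Assay system: TRPC4beta/mu-opioid receptor HEK293 cell line; compound dosing: single concentration per test compound; detection: Fluo4 Ca2+ flux fluorescence; evaluation: per-well B score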
TRPC4 potent – positive allosteric modulators of TRPC4, primary screen, cell-based, mouse TRPC4beta, HEK293 mu-opioid, Fluo-4 calcium | AID 2227, 2009 | Short transient receptor potential channel 4 (Mus musculus), Q9QUQ5 | hit rate 0.42% among 310,000 | DAMGO EC20, Fluo-4 Ca2+ flux; active compounds read high | B-score at 10 µM;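 active = B-score of calcium response area above 5 SD of library B-scores, with initial fluorescence ratio within 5 SD of library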;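 also: B-score of integrated fluorescence ratio over time as area under calcium response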
Kir21 inh – inhibitors of mouse Kir2.1 inward-rectifier potassium channel | Inward rectifier potassium channel 2 (Mus musculus), P35561 | HEK293-Kir2.1, FluxOR thallium flux fluorescence; active compounds read low | B-score at 10 µM | hit rate 0.85% among 310,000 | AID 1672, 2009;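 active = fluorescence ratio B-score at or below minus 3 SD of library scores, with starting-brightness B-score within 2 SD, cut at about -4.2 in these data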;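 also: channel flux triggered by added potassium and thallium sulfate stimulus; B-score of peak minus minimum fluorescence over baseline after thallium stimulus; more negative B-score means stronger Kir2.1 block with less thallium influx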
Target sequence (P35561 whole entry, looked up): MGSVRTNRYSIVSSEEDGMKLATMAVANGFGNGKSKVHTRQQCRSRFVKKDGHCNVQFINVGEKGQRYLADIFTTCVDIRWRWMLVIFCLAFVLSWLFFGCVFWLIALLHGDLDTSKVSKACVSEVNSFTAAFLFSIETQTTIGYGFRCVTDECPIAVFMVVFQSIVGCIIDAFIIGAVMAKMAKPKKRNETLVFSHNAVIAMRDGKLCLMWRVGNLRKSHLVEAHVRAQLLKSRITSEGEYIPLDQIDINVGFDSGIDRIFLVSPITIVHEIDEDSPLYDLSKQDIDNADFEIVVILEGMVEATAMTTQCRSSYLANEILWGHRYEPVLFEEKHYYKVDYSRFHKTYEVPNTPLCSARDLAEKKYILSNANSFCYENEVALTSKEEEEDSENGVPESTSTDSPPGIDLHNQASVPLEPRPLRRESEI
TRPC6 inhibitor – mouse TRPC6 channel inhibitors, primary screen, cell-based, HEK293, membrane potential dye. Short transient receptor potential channel 6 (Mus musculus), Q61143. ACh-evoked depolarization; active compounds read low. B-score at 10 µM. hit rate 1.1% among 310,000. AID 2553, 2010;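 active = B-score under library mean minus 3 SD, initial fluorescence not abnormally high, positive integrated signal ratio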;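 also: B-score derived from integrated fluorescence ratio over the kinetic read; more negative B-score means stronger inhibition of depolarization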
TRPC6 act – mouse TRPC6 channel activators, primary screen, cell-based, HEK293, membrane potential dye. HEK293-TRPC6 membrane potential dye fluorescence; active compounds read high. B-score at 10 µM. hit rate 0.13% among 310,000;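 active = B-score of the integrated fluorescence ratio above library mean plus 3 SD, and starting fluorescence ratio within library mean plus 5 SD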;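 also: higher score means more depolarization so channel activation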
TRPC4 agonist – activators of mouse TRPC4 channel, primary screen, Fluo4 calcium, HEK293 TRPC4beta/mu-opioid cells; Fluo4 calcium fluorescence; active compounds read high; hit rate 0.49% among 310,000; Short transient receptor potential channel 4 (Mus musculus), Q9QUQ5; B-score at 10 µM; AID 2237, 2010;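 active = B-score above 5 SD of library B-scores, and initial fluorescence ratio not above library mean plus 5 SD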;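 also: positive B-score marks a calcium rise read as TRPC4 activation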
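Material: TRPC4beta and mu-opioid receptor HEK293 stable cells | Incubation: 45 min room-temperature Fluo4 loading, 110 s read | Detection: Kinetic Fluo4 calcium fluorescence | Measure: Integrated baseline-normalised fluorescence ratio, converted to per-well B score | Benchmarks: Low control buffer alone, high control maximal DAMGO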
TRPC4 sel inh 2 – mouse TRPC4 off-target activity of TRPC6 inhibitors, second screen; hit rate 42% among 920; inhibition, % at 10 µM; HEK293 TRPC4/MOR, membrane potential dye fluorescence; channel activated by saturating DAMGO dose; AID 2776; shares compounds with TRPC6 inhibitor;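 active = compounds whose fluorescence signal differed from control wells by over 3 SD, either direction, in both duplicate plates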
TRPC4 spec – mouse TRPC4 modulation by TRPC6 hits, confirmation, selectivity assay for TRPC6 inhibitor project, cell-based, HEK293 TRPC4/mu-opioid, membrane potential dye. AID 2777, 2010. shares compounds with TRPC6 inhibitor. membrane potential fluorescence. activity change, negative = inhibition, % at 10 µM. hit rate 61% among 920;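 active = rise or fall in signal beyond 3 SD of buffer-only wells in both replicate plates, either sign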;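 also: integrated kinetic ratio of fluorescence range over baseline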
HEK293 MPD ctr 2-1 – nonspecific membrane potential effects, parental HEK293, confirmation, counter-screen for TRPC6 inhibitor project, cell-based, second counter screen; shares compounds with TRPC6 inhibitor; parental HEK293 membrane potential dye fluorescence; maximal acetylcholine challenge after compound addition; signal change vs control, % at 10 µM; hit rate 31% among 920; AID 2779, 2010;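 active = membrane potential signal moving either way by over 3 SD of the maximum-effect control, in both duplicate plates, meaning non-specific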
HEK293 MPD ctr-1 – membrane potential modulation in parental HEK293, confirmation, counter-screen for TRPC6 inhibitor project, cell-based. shares compounds with TRPC6 inhibitor. parental HEK293 membrane potential dye fluorescence. membrane potential signal change, % at 10 µM. hit rate 60% among 920. AID 2780, 2010;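 active = membrane potential signal shifting up or down by more than 3 SD of buffer-only wells, on both duplicate plates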
HEK293 MPD ctr-2 – parental HEK293 membrane potential modulation, confirmation, counter-screen for TRPC6 modulator project, cell-based. membrane potential signal change, % at 10 µM. hit rate 51% among 2,400. shares compounds with TRPC6 inhibitor. membrane potential dye fluorescence;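 active = membrane potential signal moves up or down beyond 5 SD from buffer-only wells, on both duplicate plates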
HEK293 MPD ctr 2-2 – second check of TRPC6 modulator effects in parental HEK293 cells | inhibition, % at 10 µM | shares compounds with TRPC6 inhibitor | membrane potential dye fluorescence; after compound, maximal acetylcholine stimulation | hit rate 14% among 2,400;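 active = membrane potential signal drops by more than 5 SD from the mean control signal, in both duplicate plates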;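 also: plate controls were acetylcholine ECmax control wells for no effect and buffer only wells for full effect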
TRPC4/MOR mod – TRPC4 modulation by TRPC6 hit compounds, confirmation, selectivity assay for TRPC6 modulator project, cell-based, HEK293 TRPC4/mu-opioid, membrane potential dye, mouse. shares compounds with TRPC6 inhibitor. membrane potential fluorescence. percent change from control (negative = decrease, positive = increase), % at 10 µM. hit rate 69% among 2,400. AID 488927, 2010;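 active = membrane potential signal moved up or down beyond 5 SD of buffer control wells, in both duplicate plates, actives on both sides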;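 also: plate controls were assay buffer wells for no effect and DAMGO maximal-effect wells for full effect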
TRPC4 ctr inh 2 – mouse TRPC4 off-target activity of TRPC6 modulators, second screen. inhibition, % at 10 µM. AID 488928. hit rate 55% among 2,400. HEK293 TRPC4/mu-opioid, membrane potential dye fluorescence; stimulated with maximal-effect DAMGO. shares compounds with TRPC6 inhibitor;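 active = drop in membrane potential signal beyond 5 SD of the control wells in both duplicate plates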;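 also: TRPC4 counter screen for TRPC6 hits run under conditions tuned for TRPC6 not TRPC4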
TRPC6 inh conf – mouse TRPC6 channel inhibitors, confirmation, HEK293 cells, membrane potential dye, duplicate. shares compounds with TRPC6 inhibitor. ACh-evoked depolarization. inhibition, % at 10 µM. hit rate 43% among 3,300. AID 488960, 2010;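 active = fluorescence ratio falls more than 5 SD below the full-stimulation control mean, in both duplicate runs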;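 also: integrated fluorescence ratio of peak minus minimum over baseline after agonist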
TRPC6 act confirm – mouse TRPC6 channel activators, confirmation, HEK293 cells, membrane potential dye, duplicate; shares compounds with TRPC6 inhibitor; HEK293-TRPC6 membrane potential dye fluorescence, FDSS; activation, % at 10 µM; hit rate 11% among 2,800;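 active = ratio signal rise beyond 5 SD above unstimulated control wells' mean, seen in both duplicate runs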;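 also: plate controls were buffer EC0 wells for no effect and acetylcholine ECmax response for full effect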
The depositor's hits bear a star; i = inactive; / = no result shown.

SMILES | TRPC4 block | TRPC4 potent | Kir21 inh | TRPC6 inhibitor | TRPC6 act | TRPC4 agonist | HEK293 MPD ctr-2 | HEK293 MPD ctr 2-2 | TRPC4/MOR mod | TRPC4 ctr inh 2 | TRPC6 inh conf | TRPC6 act confirm | others
C/C(=N/OC(=O)c1c(-c2ccccc2Cl)noc1C)c1cnccn1 | i | i | -0.85 | -6.05* | i | i | 107.5%* | i | 21.0%* | i | 52.5%* | /
S=C1N(c2ccccc2)C(c2ccc(Br)cc2)N2CCCN12 (stereo not drawn) | i | i | -0.45 | -9.99* | i | i | / | / | / | / | 68.4%* | i | TRPC4 sel inh 2=i;TRPC4 spec=i;HEK293 MPD ctr 2-1=17.5%*;HEK293 MPD ctr-1=i
CCCn1c(Cc2ccccc2)n[nH]c1=S | i | i | 3.18 | i | i | i | / | / | / | / | / | /
COc1ccc(CCn2c(N3CCN(Cc4ccccc4)CC3)nc3c2c(=O)[nH]c(=O)n3C)cc1 | i | i | 0.67 | i | i | i | / | / | / | / | / | /
COc1ccc(C(=O)Nc2c(-c3ccccc3)nc3ccccn23)c(OC)c1 | i | i | -1.55 | i | 20* | i | i | i | 12.5%* | 28.0%* | i | i
COCCCN1CC(=O)N2C(c3ccccc3)c3[nH]c4ccccc4c3C[C@H]2C1=O (stereo partly drawn) | i | i | -0.61 | i | i | i | / | / | / | / | / | /
CC(C)c1ccc(S(=O)(=O)N2CCN(C(=O)c3cccc(F)c3)CC2)cc1 | i | i | -2.61 | i | 16.9* | i | i | i | 19.5%* | i | / | 186.0%*
Cc1c(C(=O)C(=O)NCC2CCCO2)c2ccccc2n1C (stereo not drawn) | i | i | -0.45 | i | i | i | / | / | / | / | / | /
O=C(O)c1cccc(N/N=C/C2=C(Cl)c3cc(Cl)ccc3SC2)c1 | i | i | -2.04 | i | i | i | / | / | / | / | / | /
Cn1c(CNC(=O)CNC(=O)Cc2ccc(F)cc2)cc(=O)n(C)c1=O | i | i | 0.03 | i | i | i | / | / | / | / | / | /
COc1ccc(CCNC(=O)CSc2ccc(-c3ccncc3)nn2)cc1 | i | i | 1.63 | i | i | i | / | / | / | / | / | /
C/C(=N/NC(=S)Nc1cccc(C)c1)c1cccc([N+](=O)[O-])c1 | i | i | 0.34 | -5.27* | i | i | i | i | i | 30.5%* | i | i
Cc1ccc(Nc2nc(N)c3ccccc3n2)cc1C | i | i | -2.31 | -11.7* | i | i | -94.5%* | 65.0%* | -36.0%* | 78.0%* | 66.0%* | i
O=C(CN1C(=O)COc2ccc(Cl)cc21)NC1CC1 | i | i | -0.01 | i | i | i | / | / | / | / | / | /
Cc1ccc(O)c(C(=O)c2cc(C#N)c(=O)n(-c3nccs3)c2)c1 | i | i | -1.72 | i | 31.1* | i | 435.0%* | i | 164.5%* | 58.0%* | i | 85.5%*
CCCOc1ccc(N2C(=O)CC(N(CCc3ccc(OC)cc3)C(=O)/C=C/C(=O)O)C2=O)cc1 (stereo not drawn) | i | i | -0.51 | -10.1* | i | i | / | / | / | / | i | i | TRPC4 sel inh 2=i;TRPC4 spec=i;HEK293 MPD ctr 2-1=i;HEK293 MPD ctr-1=i
CCOC(=O)c1cc2c(=O)n3ccccc3nc2n(CCCOC)c1=NC(=O)C(C)(C)C | i | i | 0.74 | -5.89* | i | i | -195.0%* | i | -27.0%* | 56.5%* | 50.5%* | i
CN=C1c2cc3cc(OC)ccc3n2CCN1Cc1ccccc1 | i | i | -3.18 | i | i | i | / | / | / | / | / | /
Cc1ccc(C)c(N2CCN(S(=O)(=O)c3cc4c(cc3Cl)NC(=O)CO4)CC2)c1 | i | i | 1.35 | i | i | i | / | / | / | / | / | /
CCc1ccccc1NS(=O)(=O)c1ccc2[nH]cc(C(=O)NCc3ccco3)c(=O)c2c1 | i | i | -0.38 | -5* | i | i | i | i | i | i | i | i
c1ccc(N2CCN(c3ccccc3)C2c2cccnc2)cc1 | i | i | -2.82 | -5.6* | i | i | i | i | 17.5%* | 31.0%* | i | /
